Data set [1] is described as follows: Lipophilicity, log K of the compound in methanol-water mixture by HPLC. The format is physicochemical. The procedure, abridged: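 Reversed-phase HPLC on a Hypersil BDS C18 column (5 µm, 150 × 4.6 mm) with UV detection at 320 nm. Samples were dissolved in methanol. Mobile phase was methanol at varying volume fractions in 10 mM acetate buffer pH 4, run at 1 mL/min and room temperature. Dead time was taken from injection of acetone dissolved in water.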

Data set [2] deals with Blumeria graminis. In words: Fungistatic activity against Blumeria graminis infested wheat seedling assessed as inhibition of fungal infection at 500 ug/ml applied as spray after 7 to 14 days under green house conditions relative to control. The format is functional. The procedure, abridged:
(§1)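 Greenhouse test on healthy wheat seedlings with Erysiphe graminis. At the well-developed first-leaf stage, plants were sprayed with compound solution at 1000 or 500 µg/mL, 10 mL of solution per treatment, with three repeats in 9 cm paraffin cups.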

For data set [3], the system named is Blumeria graminis. Description: Fungistatic activity against Blumeria graminis infested wheat seedling assessed as inhibition of fungal infection at 1000 ug/ml applied as spray after 7 to 14 days under green house conditions relative to control. In kind it is functional. Put shortly:
as §1

Data set [4] has as its system Phytophthora cactorum. Description: Fungistatic activity against Phytophthora cactorum assessed as mycelial growth inhibition at 20 ug/ml after 4 to 8 days relative to control. In kind it is functional. As to conditions: for inhibition of growth at 20 µg/mL: read-out: GI. The procedure, abridged: (§2)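 Compound solutions or suspensions were diluted into PDA agar to final 200 or 20 µg/mL and poured into Petri dishes. Once the agar set, mycelium-covered agar disks of the fungus were placed at three sites on the surface. Linear colony growth was measured after 4-8 days, depending on the culture. Inhibition J = [(C − T)/C] × 100 versus untreated control, reported on a four-degree scale.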

The subject of data set [5] is Phytophthora cactorum. In words: Fungistatic activity against Phytophthora cactorum assessed as mycelial growth inhibition at 200 ug/ml after 4 to 8 days relative to control. The settings on record: for inhibition of growth at 200 µg/mL: read-out: GI. The format is functional. Put shortly: as §2
The test system of data set [6] is Fusarium culmorum. In words: Fungistatic activity against Fusarium culmorum assessed as mycelial growth inhibition at 20 ug/ml after 4 to 8 days relative to control. The format is functional. The settings on record: for inhibition of growth at 20 µg/mL: read-out: GI. Put shortly: as §2
Data set [7] relates to Fusarium culmorum. Description: Fungistatic activity against Fusarium culmorum assessed as mycelial growth inhibition at 200 ug/ml after 4 to 8 days relative to control. In kind it is functional. As to conditions: for inhibition of growth at 200 µg/mL: read-out: GI. The procedure, abridged:
as §2

Data set [8] relates to Rhizoctonia solani. In words: Fungistatic activity against Rhizoctonia solani assessed as mycelial growth inhibition at 20 ug/ml after 4 to 8 days relative to control. The format is functional. The settings on record: for inhibition of growth at 20 µg/mL: read-out: GI. The procedure, abridged:
as §2

Data set [9] concerns Rhizoctonia solani. Description: Fungistatic activity against Rhizoctonia solani assessed as mycelial growth inhibition at 200 ug/ml after 4 to 8 days relative to control. In kind it is functional. As to conditions: for inhibition of growth at 200 µg/mL: read-out: GI. The procedure, abridged:
as §2

The subject of data set [10] is Botrytis cinerea. Description: Fungistatic activity against Botryotinia fuckeliana assessed as mycelial growth inhibition at 20 ug/ml after 4 to 8 days relative to control. In kind it is functional. As to conditions: for inhibition of growth at 20 µg/mL: read-out: GI. The procedure, abridged:
as §2

The subject of data set [11] is Alternaria alternata. Description: Fungistatic activity against Alternaria alternata assessed as mycelial growth inhibition at 20 ug/ml after 4 to 8 days relative to control. In kind it is functional. The settings on record: for inhibition of growth at 20 µg/mL: read-out: GI. Put shortly: as §2
For data set [12], the system named is Botrytis cinerea. Description: Fungistatic activity against Botryotinia fuckeliana assessed as mycelial growth inhibition at 200 ug/ml after 4 to 8 days relative to control. The settings on record: for inhibition of growth at 200 µg/mL: read-out: GI. In kind it is functional. Put shortly: as §2
Data set [13] concerns Alternaria alternata. In words: Fungistatic activity against Alternaria alternata assessed as mycelial growth inhibition at 200 ug/ml after 4 to 8 days relative to control. The settings on record: for inhibition of growth at 200 µg/mL: read-out: GI. The format is functional. The procedure, abridged:
as §2

Activity calls are given as the source filed them. No cut-off for these calls is given here.

Broadly, the inhibition is the share of the control response that was lost under treatment.

`COc1ccc(COC(=O)NNC(=S)c2ccc(O)cc2O)cc1`: the “log K” value in data set [1] stood at 0.103.

For the compound `O=C(Nc1ccccc1)c1ccccc1NC(=S)c1ccc(O)cc1O`, in data set [2], the inhibition at 500 µg/mL was 0%. In [3], the inhibition at 1000 µg/mL is 41%. Moreover, the inhibition of growth at 20 µg/mL in data set [4] was 0%; in data set [6] it was 0%; in data set [8], 21%; in data set [10], 0%; in data set [11], 0%. For the same compound, the inhibition of growth at 200 µg/mL in data set [5] stood at 61%; in data set [7] it was 61%; in [9], 61%; in data set [12], 41%; in data set [13], 61%. The “log K” value in data set [1] is -0.37.

For the compound `Oc1ccc(C(=S)n2nnc3cc(Cl)ccc32)c(O)c1`, the inhibition at 500 µg/mL in [2] was found to be 0%. Besides, the inhibition at 1000 µg/mL in data set [3] was 21%. Further, the inhibition of growth at 20 µg/mL stood at 21% in data set [4]; 0% in data set [6]; 21% in data set [8]; 21% in data set [10]; 0% in data set [11]. Also, the inhibition of growth at 200 µg/mL in data set [5], in [7], in [9], in [12] and in data set [13] was 81% in each case. Also, in [1], the “log K” value is on record as 0.936.

Regarding `O=C(O)c1cc2cc(OCc3ccccc3)ccc2n1C(=S)c1ccc(O)cc1O`, in data set [2], the inhibition at 500 µg/mL came to 0%. For the same compound, in data set [3], the inhibition at 1000 µg/mL was found to be 21%. For the same compound, the inhibition of growth at 20 µg/mL in data set [4], in [6], in [8], in data set [10] and in data set [11] was 0% each time. In addition, the inhibition of growth at 200 µg/mL in data set [5] is 41%; in data set [7], 21%; in [9] it was 0%; in data set [12], 0%; in data set [13], 21%. Besides, the “log K” value in [1] is recorded as 0.405.

Consider `Oc1ccc(C(=S)NC(=S)c2cccnc2)c(O)c1`, for which, in data set [2], the inhibition at 500 µg/mL is 0%. Besides, the inhibition at 1000 µg/mL in data set [3] was 21%. In addition, the inhibition of growth at 20 µg/mL in data set [4], in data set [6], in data set [8], in data set [10] and in data set [11] was 0% each time. Moreover, the inhibition of growth at 200 µg/mL in data set [5] turned out to be 81%; in data set [7], 81%; in [9], 61%; in [12], 81%; in data set [13], 61%. For the same compound, the “log K” value in [1] was 0.751.

Take `Oc1ccc(C(=S)NNC(=S)Nc2ccc(F)cc2)c(O)c1`: in data set [2], the inhibition at 500 µg/mL was found to be 0%. The inhibition at 1000 µg/mL in data set [3] was found to be 0%. The inhibition of growth at 20 µg/mL in data set [4], in data set [6], in data set [8], in data set [10] and in data set [11] was 0% each time. The inhibition of growth at 200 µg/mL amounted to 0% in data set [5]; 0% in [7]; 0% in [9]; 0% in data set [12]; 21% in data set [13]. Also, in data set [1], the “log K” value stood at 0.24.

In the case of `Oc1ccc(C(=S)Nc2ccc(Oc3ccccc3)cc2)c(O)c1`, in [2], the inhibition at 500 µg/mL came out at 0%. Moreover, in data set [3], the inhibition at 1000 µg/mL stood at 0%. In addition, the inhibition of growth at 20 µg/mL in data set [4], in [6], in [8], in [10] and in [11] was 0% each time. Moreover, the inhibition of growth at 200 µg/mL in [5] was determined as 21%; in [7], 0%; in data set [9] it was 21%; in [12] it was 0%; in [13] it was 41%. The “log K” value in data set [1] came to 1.305.

Take `CCOC(=O)c1c(C)csc1NC(=S)c1ccc(O)cc1O`: in data set [1], the “log K” value is -0.28.

Turning to `CC(C)(C)c1cc(NC(=S)c2ccc(O)cc2O)no1`, the inhibition at 500 µg/mL in data set [2] turned out to be 0%. Further, the inhibition at 1000 µg/mL in [3] was found to be 21%. Further, the inhibition of growth at 20 µg/mL in [4] stood at 0%; in data set [6], 21%; in data set [8], 0%; in data set [10], 0%; in data set [11], 21%. Besides, the inhibition of growth at 200 µg/mL was 61% in data set [5]; 61% in data set [7]; 41% in [9]; 41% in data set [12]; 61% in data set [13]. Further, the “log K” value in data set [1] is on record as -0.302.

Take `CCOc1ccc(C(=O)NNC(=S)c2ccc(O)cc2O)cc1`: in [1], the “log K” value was determined as 0.352.

For the compound `CC(C)(C)c1nnc(NC(=S)c2ccc(O)cc2O)s1`, the inhibition at 500 µg/mL in data set [2] is 0%. Also, the inhibition at 1000 µg/mL in data set [3] came to 21%. Besides, the inhibition of growth at 20 µg/mL in data set [4], in data set [6], in [8], in data set [10] and in data set [11] was 0% in each case. In addition, the inhibition of growth at 200 µg/mL in data set [5], in data set [7], in data set [9], in data set [12] and in [13] was 0% each time. Moreover, the “log K” value in data set [1] was -0.131.

Regarding `O=C(OC/C=C/c1ccccc1)c1ccccc1NC(=S)c1ccc(O)cc1O`, the inhibition at 500 µg/mL in [2] came out at 21%. Moreover, the inhibition at 1000 µg/mL in [3] is 21%. For the same compound, the inhibition of growth at 20 µg/mL was 41% in [4]; 41% in data set [6]; 21% in data set [8]; 21% in data set [10]; 41% in [11]. In addition, the inhibition of growth at 200 µg/mL in data set [5] was found to be 81%; in data set [7], 81%; in [9], 81%; in data set [12], 61%; in [13] it was 61%. The “log K” value in data set [1] was 0.488.

As to `CC12CC1(C)C(=O)N(c1cc(Cl)cc(Cl)c1)C2=O` (centres undefined) [PROCYMIDONE], the “growth inhibition (GI)” value in data set [4], in [5], in [6], in [7], in data set [8] and in data set [9] was “inactive” each time. Also, the inhibition of growth at 20 µg/mL in data set [10] and in data set [11] was 81% each time. Besides, the inhibition of growth at 200 µg/mL in data set [12] and in data set [13] was 81% in each case.

`Oc1ccc(C(=S)NNc2nncc3ccccc23)c(O)c1`: the “log K” value in [1] came to 0.228.

Regarding `Oc1ccc(C(=S)NC2=NN(c3ccccc3)CC2)c(O)c1`, the “log K” value in [1] stood at 0.643.

Regarding `O=C(NNC(=S)c1ccc(O)cc1O)c1ccncc1`, the “log K” value in [1] was -0.21.

Take `O=C(CC(=O)c1ccc(NC(=S)c2ccc(O)cc2O)cc1)Nc1ccccc1Cl`: the “log K” value in [1] is on record as -0.29.

`COC(=O)Nc1nc2ccccc2[nH]1` [CARBENDAZIM]: the inhibition of growth at 20 µg/mL in data set [4], in data set [6] and in data set [8] was 81% in each case. Moreover, the inhibition of growth at 200 µg/mL in data set [5], in data set [7] and in data set [9] was 81% in each case. The “growth inhibition (GI)” value in data set [10], in data set [11], in data set [12] and in data set [13] was “inactive” each time.

(Values after ChEMBL document CHEMBL3046604, “Synthesis and fungistatic activity of new groups of 2,4-dihydroxythiobenzoyl derivatives against phytopathogenic fungi” (J Agric Food Chem, 2003).)
